In data set [1] the target is T1, Cytosolic phospholipase A2 (Homo sapiens) (UniProt P47712).
T1 sequence (whole entry): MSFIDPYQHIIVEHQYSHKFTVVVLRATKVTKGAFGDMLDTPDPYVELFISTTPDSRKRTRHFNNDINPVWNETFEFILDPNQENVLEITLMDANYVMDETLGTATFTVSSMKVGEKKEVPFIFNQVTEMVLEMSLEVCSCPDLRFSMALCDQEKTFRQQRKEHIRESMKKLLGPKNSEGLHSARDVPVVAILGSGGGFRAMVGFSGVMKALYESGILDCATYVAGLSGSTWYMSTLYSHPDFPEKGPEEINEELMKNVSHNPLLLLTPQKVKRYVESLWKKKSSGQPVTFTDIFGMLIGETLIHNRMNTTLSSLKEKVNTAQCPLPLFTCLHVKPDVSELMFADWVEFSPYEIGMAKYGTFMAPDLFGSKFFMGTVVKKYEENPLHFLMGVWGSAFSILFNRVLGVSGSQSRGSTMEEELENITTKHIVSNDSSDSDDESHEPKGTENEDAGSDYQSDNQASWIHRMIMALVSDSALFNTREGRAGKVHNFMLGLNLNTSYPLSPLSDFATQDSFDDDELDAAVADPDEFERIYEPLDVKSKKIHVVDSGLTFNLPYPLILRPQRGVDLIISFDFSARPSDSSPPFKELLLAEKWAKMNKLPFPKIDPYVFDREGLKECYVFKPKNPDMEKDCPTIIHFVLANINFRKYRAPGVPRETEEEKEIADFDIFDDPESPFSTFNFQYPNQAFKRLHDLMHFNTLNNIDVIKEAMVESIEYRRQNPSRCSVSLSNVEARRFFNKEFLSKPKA
In words: Inhibition of cPLA2alpha-mediated [3H]-arachidonic acid release in Ca2+ ionophore A23187-stimulated human neutrophils at 10 uM preincubated for 15 mins followed by Ca2+ ionophore A23187 stimulation measured after 5 mins by scintillation counting method. A digest of the protocol:
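Neutrophils (1 × 10^7) labelled with 5 nM [3H]-AA for 120 min at 37 °C, washed with fatty-acid-free BSA buffer, pre-incubated 15 min at 37 °C with compound or 0.1% DMSO, then stimulated with 2.5 µM A23187 for 5 min. Released [3H]-AA in supernatant counted by liquid scintillation; n=3-4.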

Data set [2] addresses T2, Polyunsaturated fatty acid lipoxygenase ALOX15 (Homo sapiens) (UniProt P16050).
T2 sequence (whole entry): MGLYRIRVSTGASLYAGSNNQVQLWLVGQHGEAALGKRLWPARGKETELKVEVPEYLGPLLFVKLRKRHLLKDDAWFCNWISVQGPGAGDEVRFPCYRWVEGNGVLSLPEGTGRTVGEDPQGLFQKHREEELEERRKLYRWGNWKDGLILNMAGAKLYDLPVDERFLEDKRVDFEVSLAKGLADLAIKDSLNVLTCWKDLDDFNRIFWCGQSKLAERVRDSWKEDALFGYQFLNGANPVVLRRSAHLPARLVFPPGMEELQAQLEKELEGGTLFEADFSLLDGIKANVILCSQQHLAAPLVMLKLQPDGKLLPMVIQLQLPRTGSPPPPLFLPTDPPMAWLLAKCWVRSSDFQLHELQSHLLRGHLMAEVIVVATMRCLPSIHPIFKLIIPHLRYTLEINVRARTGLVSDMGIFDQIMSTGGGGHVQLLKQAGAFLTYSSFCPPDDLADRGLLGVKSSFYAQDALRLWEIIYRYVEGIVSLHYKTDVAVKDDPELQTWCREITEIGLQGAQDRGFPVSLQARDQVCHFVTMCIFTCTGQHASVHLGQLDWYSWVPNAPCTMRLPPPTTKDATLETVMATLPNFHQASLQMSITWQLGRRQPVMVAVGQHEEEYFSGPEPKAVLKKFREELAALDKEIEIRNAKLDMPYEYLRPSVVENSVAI
In words: Modulation of 15-LO-mediated 17-HDHA level in human M2 macrophages derived from IL4-polarized human monocyte derived macrophages at 3 uM preincubated for 15 mins followed by Escherichia coli (O6:K2:H1) challenge for 90 mins by LC-MS/MS analysis. A digest of the protocol:
(§1)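 Monocytes differentiated 6 days with M-CSF (20 ng/ml), then polarized 48 h with IL-4 20 ng/ml (M2). Cells (2 × 10^6) in PBS/1 mM CaCl2 pre-incubated 15 min at 37 °C with 3 µM compound or 0.1% DMSO, then challenged with E. coli O6:K2:H1 (1:50) for 90 min. Lipid mediators extracted by SPE with deuterated internal standards and quantified by UPLC-MS/MS as % of vehicle.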

The target of another data set is Cyclooxygenase (Homo sapiens, UniProt P35354+P23219). In words: Modulation of COX1/2-mediated 11-HETE level in human M2 macrophages derived from IL4-polarized human monocyte derived macrophages at 3 uM preincubated for 15 mins followed by Escherichia coli (O6:K2:H1) challenge for 90 mins by LC-MS/MS analysis. The data set is classed as ADME. The conditions noted are these: 1.5 h. A digest of the protocol:
as §1

For data set [3], the target named is T3, Polyunsaturated fatty acid 5-lipoxygenase (Homo sapiens) (UniProt P09917).
T3 sequence (whole entry): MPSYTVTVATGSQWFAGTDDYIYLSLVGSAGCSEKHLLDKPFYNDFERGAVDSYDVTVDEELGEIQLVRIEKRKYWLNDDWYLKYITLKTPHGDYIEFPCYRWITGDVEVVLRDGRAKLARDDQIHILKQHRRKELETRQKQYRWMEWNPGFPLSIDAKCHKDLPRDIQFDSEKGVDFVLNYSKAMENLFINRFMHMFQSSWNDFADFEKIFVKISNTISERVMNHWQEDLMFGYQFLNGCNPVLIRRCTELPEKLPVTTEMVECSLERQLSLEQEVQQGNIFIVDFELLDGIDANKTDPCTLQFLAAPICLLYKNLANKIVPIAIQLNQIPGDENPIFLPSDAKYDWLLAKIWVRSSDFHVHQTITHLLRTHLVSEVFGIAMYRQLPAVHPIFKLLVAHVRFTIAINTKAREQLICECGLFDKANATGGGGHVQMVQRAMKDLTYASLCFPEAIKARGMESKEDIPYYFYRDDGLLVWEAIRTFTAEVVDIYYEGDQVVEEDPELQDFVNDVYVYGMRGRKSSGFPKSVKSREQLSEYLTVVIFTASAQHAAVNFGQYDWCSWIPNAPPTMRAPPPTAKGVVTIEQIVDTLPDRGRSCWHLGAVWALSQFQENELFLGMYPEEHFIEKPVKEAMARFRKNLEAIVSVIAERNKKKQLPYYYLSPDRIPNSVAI
Kind of data set: Ratio of IC50 for recombinant human 5-LO to IC50 for 5-LO in human neutrophils.

Active and inactive are the calls of the source. No cut-off for these calls is given here.

On to `O=C(O)c1ccc(N(Cc2cccc(OCc3ccccc3)c2)S(=O)(=O)c2ccc(-c3ccccc3)cc2)cc1`, for which the inhibition entry in data set [1] is “inactive”. Moreover, the Activity turned out to be 124% in data set [2] and 106% at Cyclooxygenase. Also, the Ratio IC50 in data set [3] turned out to be 8.

Values taken from ChEMBL document CHEMBL4270576, “Discovery of a benzenesulfonamide-based dual inhibitor of microsomal prostaglandin E2 synthase-1 and 5-lipoxygenase that favorably modulates lipid mediator biosynthesis in inflammation” (Eur J Med Chem, 2018).
